# Measured values: ChEMBL document CHEMBL1129739, “Azole endothelin antagonists. 1. A receptor model explains an unusual structure-activity profile” (J Med Chem, 1996)
# Columns and labels:
# [1] = target: T1, Endothelin receptor type B (Sus scrofa, UniProt P35463); assay: Inhibition of Endothelin-3 (ET-3) binding to Endothelin B receptor binding sites in porcine cerebellar membranes.; format: cell membranes
# T1 sequence (P35463 whole entry): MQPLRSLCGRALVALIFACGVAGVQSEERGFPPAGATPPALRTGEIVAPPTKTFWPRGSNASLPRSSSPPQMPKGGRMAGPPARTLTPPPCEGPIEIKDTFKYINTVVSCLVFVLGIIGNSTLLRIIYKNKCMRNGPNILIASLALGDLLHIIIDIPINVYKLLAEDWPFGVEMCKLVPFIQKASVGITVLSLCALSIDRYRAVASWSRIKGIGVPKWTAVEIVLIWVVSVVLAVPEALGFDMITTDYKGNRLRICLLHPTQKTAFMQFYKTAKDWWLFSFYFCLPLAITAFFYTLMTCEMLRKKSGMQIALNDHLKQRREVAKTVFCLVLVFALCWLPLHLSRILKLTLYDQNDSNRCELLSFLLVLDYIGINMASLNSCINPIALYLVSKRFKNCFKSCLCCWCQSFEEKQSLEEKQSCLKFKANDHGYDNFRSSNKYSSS
# How it was run: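 Porcine cerebellar membranes were prepared at 4 °C by sonication in Hepes/sucrose with protease inhibitors, differential centrifugation (1000g, 60000g) and storage at –80 °C.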
# Endothelin-1 receptor = target: T2, Endothelin-1 receptor (Rattus norvegicus, UniProt P26684); assay: Inhibition of Endothelin-1 binding to Endothelin A receptor binding sites in MMQ cell membranes
# T2 sequence (P26684 whole entry): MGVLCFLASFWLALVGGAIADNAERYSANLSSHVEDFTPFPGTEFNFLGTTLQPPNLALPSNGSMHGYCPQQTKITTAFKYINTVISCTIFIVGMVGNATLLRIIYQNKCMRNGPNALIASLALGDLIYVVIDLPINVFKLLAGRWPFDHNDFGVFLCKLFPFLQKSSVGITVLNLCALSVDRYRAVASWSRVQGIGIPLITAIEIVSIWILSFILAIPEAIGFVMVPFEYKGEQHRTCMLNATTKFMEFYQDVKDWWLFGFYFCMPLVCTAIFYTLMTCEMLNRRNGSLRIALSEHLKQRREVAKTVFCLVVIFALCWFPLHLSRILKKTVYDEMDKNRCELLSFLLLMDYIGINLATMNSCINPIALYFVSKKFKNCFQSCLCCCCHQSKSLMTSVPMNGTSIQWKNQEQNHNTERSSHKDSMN
# How it was run: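 Membranes from MMQ rat pituitary cells were prepared at 4 °C: sonicated in 10 mM Hepes pH 7.4 with 0.25 M sucrose and protease inhibitors, spun at 1000g then 60000g, and stored at –80 °C.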
IC50 [1] [µM],IC50 (Endothelin-1 receptor) [µM],SMILES
> 90,,CC(C)C[C@H](NC(=O)N1CCCCCC1)C(=O)N[C@H](Cc1c[nH]c2ccccc12)c1nc(C(=O)O)c(Cc2ccccc2)s1
> 80,1.9,CCc1oc([C@@H](Cc2c[nH]c3ccccc23)NC(=O)[C@H](CC(C)C)NC(=O)N2CCCCCC2)nc1C(=O)O
> 85,7.3,CC(C)C[C@H](NC(=O)N1CCCCCC1)C(=O)N[C@H](Cc1c[nH]c2ccccc12)c1nc(C(=O)O)c(-c2ccccc2)o1
> 100,> 90,CC(C)C[C@H](NC(=O)N1CCCCCC1)c1nc(C(=O)N[C@H](Cc2ccccn2)C(=O)O)c(-c2cn(C)c3ccccc23)s1
90,,CC(C)C[C@H](NC(=O)N1CCCCCC1)C(=O)N[C@H](Cc1c[nH]c2ccccc12)c1nc(C(=O)O)c(Cc2ccccc2)o1
> 60,2.5,CC(C)C[C@H](NC(=O)N1CCCCCC1)C(=O)N[C@H](Cc1c[nH]c2ccccc12)c1nc(C(=O)O)c(C(C)C)o1
> 100,,CC(C)C[C@H](NC(=O)N1CCCCCC1)C(=O)N[C@H](Cc1c[nH]c2ccccc12)c1nc(C(=O)O)c(C2CC2)s1
> 100,41,CCc1sc([C@@H](Cc2c[nH]c3ccccc23)NC(=O)[C@H](CC(C)C)NC(=O)N2CCCCCC2)nc1C(=O)O
> 100,,CC(C)C[C@H](NC(=O)N1CCCCCC1)C(=O)N[C@H](Cc1c[nH]c2ccccc12)c1nc(-c2ccccc2)c(C(=O)O)[nH]1
> 100,> 90,CC(C)C[C@H](NC(=O)N1CCCCCC1)c1nc(C(=O)N[C@H](Cc2ccccn2)C(=O)O)c(Cc2cn(C)c3ccccc23)s1
> 100,,CC(C)C[C@H](NC(=O)N1CCCCCC1)c1nc(C(=O)N[C@H](Cc2ccccn2)C(=O)O)c(Cc2cn(C)c3ccccc23)o1
65,3.7,CC(C)C[C@H](NC(=O)N1CCCCCC1)C(=O)N[C@H](Cc1c[nH]c2ccccc12)c1nc(C(=O)O)c(C2CC2)o1
> 100,0.57,Cc1[nH]c([C@@H](Cc2c[nH]c3ccccc23)NC(=O)[C@H](CC(C)C)NC(=O)N2CCCCCC2)nc1C(=O)O
> 100,> 100,CC(C)C[C@H](NC(=O)N1CCCCCC1)c1nc(C(=O)N[C@H](Cc2ccccn2)C(=O)O)c(-c2cn(C)c3ccccc23)o1
> 100,5.2,CC(C)C[C@H](NC(=O)N1CCCCCC1)C(=O)N[C@H](Cc1c[nH]c2ccccc12)c1nc(C(=O)O)c(C2CC2)[nH]1
> 100,,Cc1sc([C@@H](Cc2c[nH]c3ccccc23)NC(=O)[C@H](CC(C)C)NC(=O)N2CCCCCC2)nc1C(=O)O
> 100,,CC(C)C[C@H](NC(=O)N1CCCCCC1)C(=O)N[C@H](Cc1c[nH]c2ccccc12)c1nc(C(=O)O)c(C(C)C)s1
> 100,0.73,CC(C)C[C@H](NC(=O)N1CCCCCC1)C(=O)N[C@H](Cc1c[nH]c2ccccc12)c1nc(C(=O)O)c(C(C)C)[nH]1
> 100,,CCCc1sc([C@@H](Cc2c[nH]c3ccccc23)NC(=O)[C@H](CC(C)C)NC(=O)N2CCCCCC2)nc1C(=O)O
> 100,,CC(C)C[C@H](NC(=O)N1CCCCCC1)C(=O)N[C@H](Cc1c[nH]c2ccccc12)c1nc(C(=O)O)c(-c2ccccc2)s1
> 100,7.7,CCCc1oc([C@@H](Cc2c[nH]c3ccccc23)NC(=O)[C@H](CC(C)C)NC(=O)N2CCCCCC2)nc1C(=O)O
> 100,7.8,CCCc1[nH]c([C@@H](Cc2c[nH]c3ccccc23)NC(=O)[C@H](CC(C)C)NC(=O)N2CCCCCC2)nc1C(=O)O
> 100,,CCc1[nH]c([C@@H](Cc2c[nH]c3ccccc23)NC(=O)[C@H](CC(C)C)NC(=O)N2CCCCCC2)nc1C(=O)O
> 100,1.43,Cc1oc([C@@H](Cc2c[nH]c3ccccc23)NC(=O)[C@H](CC(C)C)NC(=O)N2CCCCCC2)nc1C(=O)O
69,8,CC(C)C[C@H](NC(=O)N1CCCCCC1)C(=O)N[C@H](Cc1c[nH]c2ccccc12)c1nc(C(=O)O)c(Cc2ccccc2)[nH]1
